Screening results deposited in PubChem BioAssay by The Scripps Research Institute Molecular Screening Center.
A selection: hits, their analogues and other compounds. The true share with any hit is near 2.9%.
TCR CD3 inh – inhibitors of human TCR-CD3 interaction, primary screen, biochemical, fluorescence, TAMRA-labeled TCR probe | T-cell receptor (TCR) | inhibition, % at 9.4 µM | 360,000 compounds, 0.37% hits | AID 651800, 2012;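 further: recombinant mutant TCR 2C K166C tagged with TAMRA read by polarization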
SIAE inh – human SIAE inhibitors, primary screen, biochemical, fluorescence polarization, FP-Rh probe, 1536-well HTS; SIAE FP-Rh probe binding; AID 1053197, 2014; 370,000 compounds, 0.69% hits; Sialate O-acetylesterase (Homo sapiens), Q9HAT2; inhibition, % at 9.66 µM;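 active means inhibition above a cutoff: mean of compounds within the control limits plus 3 SD of those, cut at about 17% in these data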
mABHD4 FP – ABHD4 inhibitors, primary screen, biochemical, fluorescence polarization, mouse. (Lyso)-N-acylphosphatidylethanolamine lipase (Mus musculus), Q8VD66. purified mABHD4, FP-Rh probe fluorescence polarization. 370,000 compounds, 0.54% hits. inhibition, % at 8.92 µM;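 active means inhibition exceeding the mean over every tested compound plus 3 SD, cut at about 30% in these data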
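Assay system: mouse ABHD4 enzyme, wild type / Also added: fluorescent activity-based probe FP-Rh / Doses: single nominal dose of 8.92 µM, 0.89% DMSO final / Timing: 45 min compound pre-incubation plus 60 min probe step, 25 °C / Signal: FP readout, ex 525 nm / em 598 nm / Control set: S159A mutant/DMSO as 100%, compound-well median as 0%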
PRMT1 FP inh – PRMT1 methyltransferase inhibitors, primary screen, biochemical, fluorescence polarization; Protein arginine N-methyltransferase 1 (Homo sapiens), Q99873; recombinant PRMT1, activity-based probe fluorescence polarization; 370,000 compounds, 1.3% hits; inhibition, % at 2.79 µM; AID 652257, 2013;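 active means inhibition above about 21% made by adding two undisclosed values, limit read from the data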
HTRA1 inhibitor – HTRA1 serine protease inhibitors, primary screen, biochemical, fluorescence polarization, HTS | Q92743 | recombinant HTRA1, FP-rhodamine activity-based probe | inhibition, % at 5.96 µM | 340,000 compounds, 0.5% hits; in the data active means inhibition above about 36%
PAD4 FP inh – human PAD4 inhibitors, primary screen, biochemical, fluorescence polarization, 1536-well format | AID 485272, 2010 | recombinant PAD4, RCA probe fluorescence polarization | Protein-arginine deiminase type-4 (Homo sapiens), Q9UM07 | 330,000 compounds, 0.41% hits | inhibition, % at 6.36 µM;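 active means percent inhibition above a cutoff equal to the mean of all tested compounds plus 3 SD, cut at about 15% in these data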
Target sequence (Q9UM07 whole entry, looked up): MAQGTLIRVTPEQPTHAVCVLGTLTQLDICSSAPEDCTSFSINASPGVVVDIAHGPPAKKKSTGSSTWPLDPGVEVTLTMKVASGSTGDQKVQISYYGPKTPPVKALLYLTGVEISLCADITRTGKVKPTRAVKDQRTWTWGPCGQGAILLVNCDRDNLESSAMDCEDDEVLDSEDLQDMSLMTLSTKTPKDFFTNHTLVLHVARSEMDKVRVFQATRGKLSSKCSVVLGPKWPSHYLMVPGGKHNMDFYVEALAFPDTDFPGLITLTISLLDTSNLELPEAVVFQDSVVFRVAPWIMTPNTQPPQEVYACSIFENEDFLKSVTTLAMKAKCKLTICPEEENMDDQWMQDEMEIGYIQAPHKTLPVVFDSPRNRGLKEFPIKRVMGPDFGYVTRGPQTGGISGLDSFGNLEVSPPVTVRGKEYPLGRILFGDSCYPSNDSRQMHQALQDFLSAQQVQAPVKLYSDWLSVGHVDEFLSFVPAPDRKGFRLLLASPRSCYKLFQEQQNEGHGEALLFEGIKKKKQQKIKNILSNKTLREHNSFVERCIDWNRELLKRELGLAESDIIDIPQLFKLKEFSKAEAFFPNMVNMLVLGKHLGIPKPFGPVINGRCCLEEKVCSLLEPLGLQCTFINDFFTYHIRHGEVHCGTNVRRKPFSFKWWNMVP
HTRA1 conf – HTRA1 protease inhibitors, retest, confirmation, biochemical, fluorescence polarization; shares compounds with HTRA1 inhibitor; recombinant HTRA1, FP-rhodamine activity-based probe; inhibition, % at 5.96 µM; 1,600 compounds, 66% hits; AID 540248, 2011;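 active means mean inhibition over three repeats above a set limit taken from the earlier primary screen, cut at about 37% in these data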;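 further: inhibitors block probe binding so polarization drops and inhibition rises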
BSA probe FL – compounds interfering with TAMRA-BSA probe, counter-screen for TCR-CD3 interaction inhibitor project, biochemical, fluorescence, TAMRA-labeled BSA | inhibition, % at 9.4 µM | shares compounds with TCR CD3 inh | 1,200 compounds, 10% hits | TAMRA-labeled BSA probe fluorescence counterscreen | AID 652035, 2013; in the data active means inhibition above about 23%
TCR-CD3 conf – TCR-CD3 interaction inhibitors, retest, confirmation, biochemical, fluorescence, TAMRA-labeled TCR probe; shares compounds with TCR CD3 inh; TAMRA-labeled TCR probe fluorescence binding assay; inhibition, % at 9.4 µM; 1,200 compounds, 48% hits; AID 652036, 2013
PRMT1 confirm – PRMT1 methyltransferase inhibitors, confirmation, biochemical, fluorescence polarization, triplicate | AID 687036, 2013 | inhibition, % at 2.79 µM | shares compounds with PRMT1 FP inh | recombinant His-PRMT1, activity-based probe fluorescence polarization | 3,300 compounds, 42% hits;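 active means mean inhibition across replicates above the hit cutoff derived for the earlier primary screen, cut at about 22% in these data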
mABHD4 conf – ABHD4 inhibitors, retest, confirmation, biochemical, fluorescence polarization, mouse; shares compounds with mABHD4 FP; purified mABHD4, FP-Rh probe fluorescence polarization; inhibition, % at 8.92 µM; 1,800 compounds, 55% hits;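 active means mean inhibition across replicates above the hit cutoff set in the primary screen, cut at about 30% in these data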
SIAE confirm – human SIAE inhibitors, retest, confirmation, biochemical, fluorescence polarization, FP-Rh probe, triplicate; inhibition, % at 9.66 µM; AID 1117263, 2014; 2,300 compounds, 13% hits; shares compounds with SIAE inh; SIAE FP-Rh activity-based probe;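 active means mean inhibition of the replicates above the hit cutoff set in the primary screen, cut at about 17% in these data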;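 further: inhibitors lower polarization as more probe stays unbound to SIAE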
Hits are given with their value; . = inactive; / = no result given. Unless noted, no stated cut-off is given here; in the data, active means inhibition above about 19%; inactive means the rest.

SMILES	TCR CD3 inh	SIAE inh	mABHD4 FP	PRMT1 FP inh	HTRA1 inhibitor	PAD4 FP inh	HTRA1 conf	BSA probe FL	TCR-CD3 conf	PRMT1 confirm	mABHD4 conf	SIAE confirm
O=[N+]([O-])c1ccc(O)c(/C=N/Nc2ccccn2)c1	.	.	.	.	.	.	/	/	/	/	/	/
COc1ccc(-n2c(COc3ccccc3)nnc2SCC(=O)Nc2ccccc2-c2ccccc2)cc1	/	.	.	.	/	/	/	/	/	/	/	/
CCOC(=O)COc1cc(-n2c(=S)[nH]c3cc(OC)c(OC)cc3c2=O)c(Cl)cc1Cl	.	.	.	.	.	.	/	/	/	/	/	/
Nc1cccc2c(=O)c3ccccc3[nH]c12	.	30	60	.	55	.	.	/	/	/	41	.
O=C1c2cccc3c(O)ccc(c23)C(=O)N1Cc1ccco1	41	20	49	158	44	/	38	67	47	169	45	21
COc1cccc2c1C(=O)c1c(O)c3c(c(O)c1C2=O)CC(O)(C(=O)CO)CC3OC1CC(N(C)C)C(O)C(C)O1 (stereo not given)	148	61	79	193	68	/	66	167	136	148	61	40
Cc1ccc(C(=O)N/C(=C/c2ccco2)C(=O)N2CCC(C)CC2)cc1	.	.	.	.	.	.	/	/	/	/	/	/
O=C1C(Cl)=C(N2CCCCCC2)C(=O)N1c1ccccc1	.	.	.	.	.	.	/	/	/	/	/	/
O=[N+]([O-])c1ccc(Sc2ncccn2)c([N+](=O)[O-])c1	.	.	.	.	/	.	/	/	/	/	/	/
Oc1ccc(NCc2ccccc2OCc2ccccc2)cc1	26	39	81	.	49	.	.	.	.	/	.	.
CC(C)C[C@H](NC(=O)c1cccs1)C(=O)N1CCC[C@H]1C(=O)NCc1ccccc1	.	.	.	.	/	/	/	/	/	/	/	/
Cc1cc(C)c(Nc2cc(S(=O)(=O)O)c(N)c3c2C(=O)c2ccccc2C3=O)c(C)c1	.	35	77	.	66	.	67	/	/	/	110	29
FC(F)(F)c1ccccc1NC(=S)OC1CCC12CCC(c1ccccc1)CC2 (stereo not given)	/	.	.	.	/	/	/	/	/	/	/	/
Cc1ccc(S(=O)(=O)NCc2ccc3c(c2)cc(C)n3C)cc1	42	28	60	.	40	.	.	.	.	/	.	.
Cc1ccccc1C(=O)Nc1cccc(C(=O)N/N=C/c2cc(Cl)cc([N+](=O)[O-])c2O)c1	45	28	37	.	42	.	50	.	56	/	49	.
CN(C1=C(N2CCCCC2)C(=O)c2ccccc2C1=O)c1ccccc1	.	20	38	.	66	16	75	/	/	/	69	.
